Experimental data pooled from the literature.
Protocols differ between the studies behind these lines.

SMILES	organism	test	test system	conditions	measurement	result
O=C(Cn1ccnc1[N+](=O)[O-])NCc1ccccc1	Trypanosoma cruzi	parasite growth	rat Myoblast, TULAHUEN	intracellular, amastigote	IC50	0.352 µg/mL
O=S(=O)(c1ccc(-c2ccc3ncnc(Nc4ccc(OCc5ccccc5)c(Cl)c4)c3c2)cc1)N1CCOCC1	Trypanosoma cruzi	parasite growth, absorbance	NIH3T3, TULAHUEN	10 µM, intracellular, amastigote	inhibition	9%
Cc1ccc(CNC(=O)c2nc(Cl)c3cccnc3c2O)cc1	Human betaherpesvirus 5	viral replication, inhibitor	HFF		EC50	21 µM
O=C1c2ccccc2C(c2ccccc2)C(=O)N1OCc1ccccc1 (stereo not shown)	Human betaherpesvirus 5	viral replication, inhibitor		10 µM, 7 days	inhibition	12%
Nc1ccn(C[C@@H](CO)OCP(=O)(O)O)c(=O)n1	Human betaherpesvirus 5	viral replication			IC50	0.28 µM
Nc1ncnc2c([C@@H]3N[C@H](CO)[C@@H](O)[C@H]3O)c[nH]c12	human respiratory syncytial virus	viral replication, inhibitor	MA104	0.9 µM	inhibition	0%
COc1cccc(-c2nc(C(=O)NCc3ccc(C)cc3)c(O)c3ncccc23)c1	Human betaherpesvirus 5	viral replication, inhibitor	HFF		EC50	24 µM
O=c1[nH]c2c(-c3ccccc3)csc2c(=O)n1O	Human betaherpesvirus 5	viral replication, inhibitor		10 µM, 7 days	inhibition	5.3%
Cc1ccc(CNC(=O)c2nc(-c3ccccc3)c3cccnc3c2O)cc1	Human betaherpesvirus 5	viral replication, inhibitor	HFF		EC50	31 µM
Cc1sc2[nH]c(=O)n(O)c(=O)c2c1C	Human betaherpesvirus 5	viral replication, inhibitor		10 µM, 7 days	inhibition	-5.1%
